# Hits are enriched below; roughly 1.8% of the tested compounds scored in any of these assays.
# Runt-SMMHC FRET – Runt domain-CBFb-SMMHC interaction inhibition; Cerulean-Runt/Venus-CBFb-SMMHC FRET ratio 530/480, 1 h; actives 0.74% (n = 220,000); inhibition, % at 20 µM; Q01196+Q13951; AID 1434;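 active = mean inhibition across duplicate retests at 20 µM reaching about 50%, limit read from the data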;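 also: 0% = DMSO wells and 100% = wells with excess untagged CBFb-SMMHC; inhibitors lower the FRET ratio by blocking Runt binding to CBFb-SMMHC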
# Target sequence (Q01196 whole entry, looked up, the tested form may be a part): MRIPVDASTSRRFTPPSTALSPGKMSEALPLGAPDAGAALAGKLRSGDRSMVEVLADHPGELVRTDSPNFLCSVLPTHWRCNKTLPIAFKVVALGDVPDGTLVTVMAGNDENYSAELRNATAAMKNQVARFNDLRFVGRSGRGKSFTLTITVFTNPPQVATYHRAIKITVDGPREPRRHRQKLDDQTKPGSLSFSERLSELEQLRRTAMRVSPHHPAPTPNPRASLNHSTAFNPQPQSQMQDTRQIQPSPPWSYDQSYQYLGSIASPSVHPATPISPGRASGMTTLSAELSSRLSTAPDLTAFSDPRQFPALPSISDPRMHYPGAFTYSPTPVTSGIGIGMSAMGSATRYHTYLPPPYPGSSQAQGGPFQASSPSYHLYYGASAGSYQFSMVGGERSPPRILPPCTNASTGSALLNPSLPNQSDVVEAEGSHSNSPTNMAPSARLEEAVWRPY
# Target sequence (Q13951 whole entry, looked up, the tested form may be a part): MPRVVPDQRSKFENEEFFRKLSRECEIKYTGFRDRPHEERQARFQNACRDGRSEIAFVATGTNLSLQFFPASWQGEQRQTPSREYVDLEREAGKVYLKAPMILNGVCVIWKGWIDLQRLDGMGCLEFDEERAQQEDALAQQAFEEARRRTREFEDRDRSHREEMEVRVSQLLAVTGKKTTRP
# Runt-CBFb FRET – Runt domain-CBFb interaction inhibition | Q01196+Q13951 | Cerulean-Runt/Venus-CBFb FRET ratio 530/480, 1 h | inhibition, % at 20 µM | actives 0.46% (n = 220,000);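 active = inhibition over about 50% at 20 µM in the single-dose screen, limit read from the data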;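 also: 0% = DMSO wells and 100% = excess unlabeled CBFb competitor control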
#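 Assay system: Cerulean-Runt domain / Medium: Tris 50 mM pH 7.5, KCl, K2SO4, 0.01% BSA / Timing: protein complex preformed 1 h, compound exposure 1 h, room temperature, dark / Measured by: FRET, excitation 422 nm, emission at 530 and 480 nm / Evaluation: loss of energy transfer signal / Control set: 5 µM unlabeled CBFb as full-inhibition high control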
# Hck-Nef inh – human Hck-Nef kinase inhibition | P08631 | Recombinant Hck-YEEI plus Nef, Z-Lyte FRET kinase assay | inhibition, % at 20 µM | actives 0.68% (n = 220,000) | AID 463187;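 active = Hck-Nef kinase inhibition above about 50%, limit read from the data; inactive = inhibition below that limit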;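 also: 0% = DMSO with Hck plus Nef and 100% = Hck alone without Nef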
# RanGTP-Impb inh – disruptors of Ran-importin-beta complex formation – biochemical, FRET, CFP-Ran, YFP-importin-beta, homogeneous, primary screen; cell-free CFP-Ran/YFP-importin-beta FRET ratio; actives 1.1% (n = 300,000); inhibition, % (no concentration beside the values); AID 2216;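 active = more than half of the replicate wells show a fall in the fluorescence ratio signal beyond about 16%, limit read from the data, passing the limit was not always enough; inconclusive = exactly half of the replicate wells pass the set limit; inactive = fewer than half of replicates pass the limit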;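 also: 0% = DMSO wells and 100% = Ran loaded with GDP instead of GTP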
# An asterisk follows results filed as active; u = inconclusive; x = not tested or not shown.
SMILES,Runt-SMMHC FRET,Runt-CBFb FRET,Hck-Nef inh,RanGTP-Impb inh
COc1ccc2[nH]cc(/C=C/C(=O)c3ccccc3)c2c1,3,-7,-27,25*
CCOCCCNC(=S)N1CCCN(c2nc3cc(C)cc(C)c3cc2C#N)CC1,30,10,21,1
CS(=O)(=O)N(CC(=O)N1CCc2ccccc2C1)c1cccc(Br)c1,x,x,x,-1
Cc1cccc(NC(=O)CN2C(=O)S/C(=C\c3ccc(O)c([N+](=O)[O-])c3)C2=O)c1,0,-8,61*,-7
N=c1sc2ccccc2n1-c1ccccc1,14,3,1,35*
CC(=O)N1CCN=C1SCc1cccc(F)c1,x,x,x,3
COC(=O)C1=CN(Cc2ccc(OC)cc2)C=C(C(=O)OC)C1c1ccsc1,134*,68*,7,u
O=C(CCN1C(=O)c2cccc3cccc(c23)C1=O)Nc1ccccc1,1,-3,1,-1
CN1C(=O)/C(=C/c2coc3ccc(O)cc3c2=O)SC1=S,-9,-2,6,u
O=C(O)C(=O)/C(=C\c1ccccc1)c1ccc2ccccc2n1,52*,7,18,31*
N#Cc1c(Cl)nc(SCc2ccccc2)nc1-c1ccccc1,-2,113*,2,x
O=C(Cc1cccs1)NCc1ccccc1Br,x,x,x,8
CCOc1ccc(/C=C2\CCCc3c2nc2ccccc2c3C(=O)O)cc1OC,x,x,x,29*
O=C1/C(=C/C=C/c2ccccc2)Oc2c1ccc(O)c2CN1CCN(CCO)CC1,-93,-327,-13,-5
Cc1cc(NC(=O)CCN2CCC(C(N)=O)CC2)ccc1Br,2,2,-1,59*
Nc1cccc2c1C(=O)N(C(=O)c1ccc(S(=O)(=O)N3CCCCCC3)cc1)C2=O,58*,12,1,11
N=c1c(S(=O)(=O)c2ccc(Br)cc2)cc2c(=O)n3ccccc3nc2n1C1CCCC1,x,x,x,69*
Cc1c(-c2cccc(Cl)c2)nc2ccccc2c1C(=O)OC/C(O)=C(\C#N)c1nc2ccccc2[nH]1,54*,23,32,0
C=CCN1C(=O)/C(=C2/Sc3ccccc3N2CCCS(=O)(=O)O)SC1=S,65*,66*,6,45*
N#C/C(=C\c1ccccc1Cl)C(=O)Nc1ccccn1,x,x,x,44*
O=[N+]([O-])c1ccc(C[n+]2cccc(O)c2)cc1,x,x,x,-2
NC(=O)c1ccc(NC(=O)COc2coc(CN3CCc4ccccc4C3)cc2=O)cc1,x,x,x,1
Cn1c(=O)[nH]c(=O)c2c1nc(Br)n2CCSc1ncccn1,1,x,-2,4
O=C(C1CCN(S(=O)(=O)c2ccc(Br)s2)CC1)N1CCCCC1,x,x,x,1
CCN(CC)CCNC(=O)c1cc(Nc2ccc(OC)c(OC)c2)nc2ccccc12,x,x,x,-4
SMILES,Runt-SMMHC FRET,Runt-CBFb FRET,Hck-Nef inh,RanGTP-Impb inh
Cc1nn(-c2ccccc2)c(C)c1NC(=O)COC(=O)c1ccc(Cl)c(S(N)(=O)=O)c1,x,x,x,-3
CCCCn1c(=O)c2ccccc2c2ccccc2c1=O,-1,-1,-1,x
O=C1CC(c2ccco2)CC(O)=C1C=NCC1NCCc2ccccc21 (configuration not stated),-10,1,1,-3
CCCN(C(=O)Cn1nc(C)c([N+](=O)[O-])c1C)c1c(N)n(Cc2ccccc2)c(=O)[nH]c1=O,x,x,x,0
N#C/C(=C/c1ccc(F)cc1)c1nnc(NC(=O)c2ccccc2)s1,81*,2,-14,-5
CCCNC(=S)Nc1ccc2nc(-c3ccccn3)c(-c3ccccn3)nc2c1,-23,x,1,28*
CCCCCCc1cc2cc(C(N)=O)c(=N)oc2cc1O,59*,20,72*,168*
Cc1ccc(-n2c(SCC(=O)NCc3ccco3)nc3sc(C)c(C)c3c2=O)cc1,-3,42,17,1
CN1CCc2cc3c(c4c2[C@H]1[C@H](O)c1ccccc1-4)OCO3,79,-150,-2,-2
O=C(CN1CCc2ccccc2C1)c1cccs1,0,1,1,25*
Cc1cccc(CN2CCCC(C(=O)c3ccc4c5c(cccc35)CC4)C2)n1 (configuration not stated),2,-2,154*,-4
O=c1cc(N2CCCCCC2)[nH]c(=O)n1-c1ccc(Cl)cc1,-4,0,9,129*
CCC(=O)Oc1ccc2c(C)c(Cl)c(=O)oc2c1,127*,83*,109*,25*
N#CC1=C(N)Oc2cc(O)c(Cl)cc2C1c1cccnc1 (configuration not stated),x,x,x,52*
Cc1nc(Cl)c2c(n1)NC1=C(O2)C(=O)CCC1,73*,-44,-7,-2
O=C(COc1ccc2c3c(c(=O)oc2c1)CCCC3)NCCCN1CCOCC1,x,x,x,2
N#Cc1c(N)n(-c2ccc(O)cc2)c2nc3ccccc3nc12,12,4,31,u
CCN(CC)c1ccc(/C=C(\C#N)c2ccccn2)cc1,-45,-21,29,45*
N#CCc1nc(-c2cc3ccccc3oc2=O)cs1,0,3,20,177*
CC(=O)COc1ccc2c(c1C)O/C(=C\c1ccco1)C2=O,x,x,x,18*
CSc1nc(N)c2c(n1)OC(N)=C(C#N)C2c1cccnc1 (configuration not stated),2,2,8,105*
O=c1cc(-c2cccs2)oc2ccc(Cl)cc12,-5,-3,-2,-3
C=C(C)[C@@H]1CC=C(CN2CCN(Cc3ccccc3)CC2)CC1,x,x,x,-1
COc1cccc(CN2CC(C(=O)N3CCOCC3)CCC2=O)c1 (configuration not stated),x,x,x,3
O=C(O)c1ccc(Nc2c3ccccc3nc3ccccc23)cc1,x,x,x,20*
SMILES,Runt-SMMHC FRET,Runt-CBFb FRET,Hck-Nef inh,RanGTP-Impb inh
Cc1ccc(NC2=CC(=O)CC(c3ccc(Cl)cc3)C2)cc1 (configuration not stated),0,0,1,35*
O=Cc1cn(CC(=O)N2CCCCC2)c2ccccc12,1,-3,4,-2
COc1ccc2c(C#N)c3ccccn3c2c1,92*,20,-41,0
CCCN1CCc2c(sc(NC(=O)c3ccc(S(=O)(=O)N4CCN(C(=O)OCC)CC4)cc3)c2C(N)=O)C1,x,x,x,96*
O=C1NC(=Nc2ccccc2)S/C1=C\C=C\c1ccco1,-17,7,7,-3
COc1cc2cc(C(=O)Nc3ccccc3)c(N)nc2cc1OC,48,16,19,29*
CCOc1ccc(/C(O)=C/C(=O)C(=O)Nc2ccc(S(=O)(=O)NC(C)=O)cc2)cc1,-2,0,4,9
O=C(NC(=S)NCCO)c1sc2ccccc2c1Cl,-7,3,0,-2
CC1=C(C#N)C(C)C2=C(CC(C)(C)CC2=O)N1 (configuration not stated),50*,22,14,5
O=C(OCc1c(Cl)cccc1Cl)c1cccnc1Cl,0,1,17,4
COc1ccc(-c2cc(=O)n(-c3nc4ccccc4[nH]3)[nH]2)cc1,-7,6,-3,56*
Cc1ccc(Cc2c(C)c(C#N)c3[nH]c4ccccc4n3c2=O)cc1,2,-1,25,21*
Cc1ccc(C(=O)O)cc1NC(=S)NC(=O)c1ccc(-c2ccc(Cl)cc2)o1,0,0,56*,-1

# Screens as filed in PubChem BioAssay.
